Key:
Type in all cases: functional
KB = assay: Anticancer activity against human KB cells after 3 days by SRB assay; settings: 72 h, read-out: ED50 (the source's name)
Procedure, shortened: (§1)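 Cells seeded at 1500–7500 per well, compounds added from DMSO-diluted stock, grown 3 days in RPMI-1640 with 25mM HEPES, 0.25% sodium bicarbonate, 10% FBS and kanamycin. Attached cells fixed in cold 50% TCA, stained with 0.4% sulforhodamine B, absorbance read at 562 nm after dye solubilization. ED50 is the 50% growth-reduction concentration, averaged from at least three independent determinations.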

[1] = Anticancer activity against human KBVIN cells after 3 days by SRB assay; settings: 72 h, read-out: ED50 (the source's name); procedure, shortened: as §1
[2] = Selectivity ratio of ED50 for human KB cells to ED50 for human KBVIN cells
Procedure, shortened: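 Ratio of KB ED50 to KB-VIN ED50. Both values come from a 3-day sulforhodamine B assay with absorbance read at 562 nm. Cells were seeded at 1500–7500 per well and dosed from DMSO-diluted stock. Each ED50 is the mean of at least three independent determinations.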

Structure (SMILES) | EC50 (KB) | EC50 [1] | Ratio ED50 [2]
CCC1=C(O)c2c(oc(-c3cc(Cl)c(OC)c(OC)c3)cc2=O)C(CC)(CC)C1=O | 21.8 µM | 8.4 µM | 3
CCOc1cccc(-c2cc(=O)c3c(o2)C(CC)(CC)C(=O)C(CC)=C3O)c1OCC | 44.6 µM | 31.7 µM | 1.4
CCC1=C(O)c2c(oc(-c3ccc(Br)cc3)cc2=O)C(CC)(CC)C1=O | > 48.1 µM | 15.7 µM | 3
CCC1=C(O)c2c(oc(-c3ccc(C)c(C)c3)cc2=O)C(CC)(CC)C1=O | 35.5 µM | 0.71 µM | 50
CCC1=C(O)c2c(oc(-c3cccc(C)c3C)cc2=O)C(CC)(CC)C1=O | 3.1 µM | 0.85 µM | 4
CCC1=C(O)c2c(oc(-c3cccc(OC)c3OC)cc2=O)C(CC)(CC)C1=O | 35.2 µM | 4.02 µM | 9
CCC1=C(O)c2c(oc(-c3ccc(F)c(C)c3)cc2=O)C(CC)(CC)C1=O | 40.5 µM | 1.62 µM | 24
CCC1=C(O)c2c(oc(-c3ccc(CBr)cc3)cc2=O)C(CC)(CC)C1=O | > 46.5 µM | 27.9 µM | >2
CCC1=C(O)c2c(oc(-c3ccc(OC)c(F)c3)cc2=O)C(CC)(CC)C1=O | 26.7 µM | 0.1 µM | 250
CCC1=C(O)c2c(oc(-c3ccc(C)c(F)c3)cc2=O)C(CC)(CC)C1=O | 28.1 µM | 2.95 µM | 10
CCC1=C(O)c2c(oc(-c3ccc(SC)cc3)cc2=O)C(CC)(CC)C1=O | > 52.1 µM | 1.38 µM | >38
CCC1=C(O)c2c(oc(-c3ccc(OC)c(C)c3)cc2=O)C(CC)(CC)C1=O | 28.5 µM | 0.1 µM | 273
CCC1=C(O)c2c(oc(-c3ccccc3OC)cc2=O)C(CC)(CC)C1=O | 40.8 µM | 3.26 µM | 13
CCC1=C(O)c2c(oc(-c3cc(C)ccc3C)cc2=O)C(CC)(CC)C1=O | 14.5 µM | 3.41 µM | 4
CCC1=C(O)c2c(oc(-c3ccccc3F)cc2=O)C(CC)(CC)C1=O | > 56.2 µM | 3.93 µM | >14
CCCOc1ccc(-c2cc(=O)c3c(o2)C(CC)(CC)C(=O)C(CC)=C3O)cc1 | > 50.5 µM | 29.2 µM | >2
CCC1=C(O)c2c(oc(-c3ccc(COC)cc3)cc2=O)C(CC)(CC)C1=O | > 52.4 µM | 3.4 µM | 15
CCC1=C(O)c2c(oc(-c3ccc(OC)cc3C)cc2=O)C(CC)(CC)C1=O | 20.9 µM | 2.62 µM | 8
CCC1=C(O)c2c(oc(-c3ccc(F)cc3)cc2=O)C(CC)(CC)C1=O | 33 µM | 1.85 µM | 18
CCC1=C(O)c2c(oc(-c3ccc(OC)c(Cl)c3)cc2=O)C(CC)(CC)C1=O | 24.9 µM | 1.37 µM | 18
CCC1=C(O)c2c(oc(-c3cc(OC)c(OC)c(OC)c3)cc2=O)C(CC)(CC)C1=O | 46.7 µM | 5.6 µM | 8
CCC1=C(O)c2c(oc(-c3cc(C)c(C)cc3C)cc2=O)C(CC)(CC)C1=O | 8.2 µM | 4.37 µM | 2
CCC1=C(O)c2c(oc(-c3cccc(F)c3)cc2=O)C(CC)(CC)C1=O | > 56.2 µM | 3.09 µM | >18
CCC1=C(O)c2c(oc(-c3ccc(C)cc3C)cc2=O)C(CC)(CC)C1=O | 41.2 µM | 8.52 µM | 5
CCCc1ccc(-c2cc(=O)c3c(o2)C(CC)(CC)C(=O)C(CC)=C3O)cc1 | > 53 µM | 12.2 µM | >4

Structure (SMILES) | EC50 (KB) | EC50 [1] | Ratio ED50 [2]
CCCCc1ccc(-c2cc(=O)c3c(o2)C(CC)(CC)C(=O)C(CC)=C3O)cc1 | 111 µM | 37 µM | 3
CCC1=C(O)c2c(oc(-c3cc(C)c(O)c(C)c3)cc2=O)C(CC)(CC)C1=O | 18.3 µM | 8.9 µM | 2
CCC1=C(O)c2c(oc(-c3ccc(C)c(Cl)c3)cc2=O)C(CC)(CC)C1=O | 39 µM | 2.15 µM | 18
CCC1=C(O)c2c(oc(-c3ccc(OC)cc3)cc2=O)C(CC)(CC)C1=O | 17.7 µM | 0.68 µM | 26
CCC1=C(O)c2c(oc(-c3cccc(OC(F)(F)F)c3)cc2=O)C(CC)(CC)C1=O | > 47.4 µM | 9.95 µM | >5
CCC1=C(O)c2c(oc(-c3ccc(OC)c(OC)c3OC)cc2=O)C(CC)(CC)C1=O | 9.4 µM | 1.57 µM | 6
CCC1=C(O)c2c(oc(-c3cc(OC)ccc3OC)cc2=O)C(CC)(CC)C1=O | 8.8 µM | 2.51 µM | 4
CCC1=C(O)c2c(oc(-c3ccc(OC)c(OC)c3)cc2=O)C(CC)(CC)C1=O | 14.7 µM | 1 µM | 15
CCC1=C(O)c2c(oc(-c3cccc(C(F)(F)F)c3)cc2=O)C(CC)(CC)C1=O | 35.7 µM | 5.42 µM | 6.6
CCC1=C(O)c2c(oc(-c3ccccc3C(F)(F)F)cc2=O)C(CC)(CC)C1=O | 45.6 µM | 43.1 µM | 1
CCC1=C(O)c2c(oc(-c3ccc(O)c(O)c3)cc2=O)C(CC)(CC)C1=O | 10 µM | 5.41 µM | 2
CCC1=C(O)c2c(oc(-c3cc(OC)cc(OC)c3)cc2=O)C(CC)(CC)C1=O | 45.2 µM | 3.27 µM | 14
CCC1=C(O)c2c(oc(-c3ccc(OC)c(C)c3C)cc2=O)C(CC)(CC)C1=O | 5.43 µM | 0.28 µM | 20
CCC1=C(O)c2c(oc(-c3ccc(OC(F)(F)F)cc3)cc2=O)C(CC)(CC)C1=O | 36.5 µM | 9.95 µM | 4
CCC1=C(O)c2c(oc(-c3cccc(C)c3)cc2=O)C(CC)(CC)C1=O | 49.7 µM | 3.69 µM | 14
CCC1=C(O)c2c(oc(-c3ccc(C(C)(C)C)cc3)cc2=O)C(CC)(CC)C1=O | 29.3 µM | 17.4 µM | 2
CCC1=C(O)c2c(oc(-c3ccc(O)cc3)cc2=O)C(CC)(CC)C1=O | 20.6 µM | 20.6 µM | 1
CCOc1ccc(-c2cc(=O)c3c(o2)C(CC)(CC)C(=O)C(CC)=C3O)cc1 | > 52.4 µM | 7.54 µM | >7
CCC1=C(O)c2c(oc(-c3ccc(C(C)C)cc3)cc2=O)C(CC)(CC)C1=O | 8.13 µM | 1.08 µM | 
CCC1=C(O)c2c(oc(-c3cccc(OC)c3)cc2=O)C(CC)(CC)C1=O | 13.3 µM | 1.22 µM | 11
CCC1=C(O)c2c(oc(-c3ccc(C(F)(F)F)cc3)cc2=O)C(CC)(CC)C1=O | 35.7 µM | 10.3 µM | 3.5
CCC1=C(O)c2c(oc(-c3cc(C)cc(C)c3)cc2=O)C(CC)(CC)C1=O | 45.5 µM | 0.45 µM | 100
CCC1=C(O)c2c(oc(-c3ccccc3C)cc2=O)C(CC)(CC)C1=O [6,8,8-TRIETHYL-2-METHYL DESMOSDUMOTIN B] | 40.9 µM | 2.41 µM | 17
CCC1=C(O)c2c(oc(-c3cc(C)ccc3F)cc2=O)C(CC)(CC)C1=O | 47.3 µM | 3.24 µM | 15

Reference: ChEMBL document CHEMBL1250520, “Antitumor agents. 280. Multidrug resistance-selective desmosdumotin B analogues” (2010)
